From ChEMBL document CHEMBL1121626, “Quantitative structure-activity relationships for N-[N',N'-disubstituted-amino)acetyl]arylamines for local anesthetic activity and acute toxicity” (J Med Chem, 1980)
Activity calls are given as the source filed them. The rule behind the calls is not given here.

Key:
[1] = Partition coefficient (logP) (cyclohexane); type: physicochemical; settings: cyclohexane/water
How it was run: (§1)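 Partition coefficients were measured by Brändström's titrimetric method at 25 °C in 1-octanol/water or cyclohexane/water. Amine hydrochloride in aqueous solution pre-saturated with the solvent was one-fifth neutralized with NaOH, then solvent was added. The pH was held at its original value by automatic alkali addition until equilibrium. Each value is the mean of eight determinations, reported with 95% confidence intervals.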

[2] = Partition coefficient (logP); type: physicochemical; settings: octanol/water; how it was run: as §1
Mus musculus [3] = organism: Mus musculus; test: Antiarrhythmic activity (arrhythmy induced by HCCl3 in mice) measured as its effect on ventricular fibrillation; No effect; type: functional, organism-based; settings: Heart
[4] = Intravenous lethal dose of the compound; type: ADME, organism-based; settings: mouse, in vivo
How it was run: (§2)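 Mice, groups of 10 randomized animals; aqueous drug solution given intravenously at 0.2 mL/20 g body weight. Percentage dead scored 5 days after start of experiment; LD50 derived by the usual statistical method, reported with 95% confidence interval.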

Mus musculus [5] = test: Compound was evaluated for lethal dose (pLD50 = log1/LD50 in mol/kg.); type: toxicity, organism-based; settings: in vivo; how it was run: as §2
Oryctolagus cuniculus [6] = test: Anaesthetic activity measured as anaesthetic dose (AD) required to nullify the rabbit corneal reflex after 5 min; type: functional, Cornea
How it was run: (§3)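 Aqueous drug solution, 0.25 mL, applied to rabbit cornea for 1 min, then wiped off. 100 regular mechanical stimulations were given. The minimal active dose is the concentration that abolished the corneal reflex at 5 min. Testing was repeated until 10 concordant results were obtained, with experimental error no more than 10%.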

Oryctolagus cuniculus [7] = test: Compound was evaluated for anesthetic dose (pAD = log 1/AD; AD = anesthetic dose)
Mus musculus [8] = test: Delay of respiratory arrest was observed at 5 mg/kg ip in mice in antiarrhythmic assay; type: functional, Heart; settings: route intraperitoneal
Oryctolagus cuniculus [9] = test: Anaesthetic activity measured as anaesthetic dose (AD) required to nullify the rabbit corneal reflex after 5 min;d = Irritant; type: functional, organism-based; settings: Cornea; how it was run: as §3
[10] = Dissociation constant was observed; type: physicochemical
How it was run: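 Values for water-insoluble compounds were obtained by extrapolation. Two values were derived indirectly from P = P'(1 + 10^(pKa − pH)), using P' measured at pH 12 and 7.34, or at pH 7.2 and 6.0.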

[11] = Compound was evaluated for the apparent partition coefficient at pH 7.4; type: physicochemical; settings: octanol/water
How it was run: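 Apparent partition coefficient at pH 7.4 was calculated from the octanol/water log P and pKa using P = P'(1 + 10^(pKa − pH)).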

Mus musculus [12] = test: Delay of respiratory arrest was observed at 10 mg/kg ip in mice in antiarrhythmic assay; type: functional, Heart; settings: route intraperitoneal

For `CCN(CC)CC(=O)NC1c2ccccc2CCc2ccccc21.Cl`, which logP [1] is on record?
Its logP is 4.153.

And the logP [2]?
The logP was 4.41.

And the Activity (Mus musculus [3])?
The Activity was “inactive”.

And the LD50 [4]?
Its LD50 is 139 µmol/kg.

And the pLD50 (Mus musculus [5])?
The pLD50 was 3.86.

What about the AD (Oryctolagus cuniculus [6]) of the same molecule?
The AD was 20.9 mM.

And the pAD (Oryctolagus cuniculus [7])?
Its pAD is 1.25.

With `CCN(CC)CC(=O)NCc1ccccc1-c1ccccc1.Cl` as the molecule, how does the logP [1] read?
Its logP is 3.2.

And the logP [2]?
Its logP is 3.74.

And the Activity (Mus musculus [3])?
The Activity was “inactive”.

What about the Increase (Mus musculus [8]) of the same molecule?
Its Increase is 20.5%.

What about the LD50 [4] of the same molecule?
The LD50 was 128 µmol/kg.

What about the pLD50 (Mus musculus [5]) of the same molecule?
The pLD50 was 3.89.

And the AD (Oryctolagus cuniculus [6])?
The AD was 34.5 mM.

And the pAD (Oryctolagus cuniculus [7])?
The pAD was 1.82.

Which results are given for `CN(C)CC(=O)NCc1ccccc1.Cl`?
logP [1]: -0.453; logP [2]: 1.11; Activity (Mus musculus [3]): inactive; LD50 [4]: 735 µmol/kg; pLD50 (Mus musculus [5]): 3.13; AD (Oryctolagus cuniculus [9]): Irritant; pKa [10]: 7.62; logD [11]: 0.681

Which logP [1] does the source give for `CCCN(CCC)CC(=O)NC1CCc2ccccc21.Cl` (stereo not given) here?
Its logP is 3.277.

What about the logP [2] of the same molecule?
The logP was 3.79.

And the Activity (Mus musculus [3])?
The Activity was “inactive”.

What about the LD50 [4] of the same molecule?
The LD50 was 145 µmol/kg.

And the pLD50 (Mus musculus [5])?
Its pLD50 is 3.84.

And the AD (Oryctolagus cuniculus [6])?
Its AD is 12.8 mM.

And the pAD (Oryctolagus cuniculus [7])?
The pAD was 1.89.

With `CCN(CC)CC(=O)NC1c2ccccc2-c2ccccc21.Cl` as the molecule, how does the logP [1] read?
The logP was 3.067.

And the logP [2]?
The logP was 3.64.

And the Activity (Mus musculus [3])?
The Activity was “inactive”.

And the LD50 [4]?
Its LD50 is 146 µmol/kg.

And the pLD50 (Mus musculus [5])?
The pLD50 was 3.83.

What about the AD (Oryctolagus cuniculus [6]) of the same molecule?
The AD was 15.1 mM.

What about the pKa [10] of the same molecule?
Its pKa is 7.98.

What about the logD [11] of the same molecule?
The logD was 2.96.

What about the pAD (Oryctolagus cuniculus [7]) of the same molecule?
The pAD was 1.82.

For `CCN(CC)CC(=O)NC1CCc2ccccc21.Cl` (stereo not given), which logP [1] is on record?
Its logP is 1.645.

And the logP [2]?
The logP was 2.74.

What about the Activity (Mus musculus [3]) of the same molecule?
Its Activity is “inactive”.

What about the LD50 [4] of the same molecule?
Its LD50 is 238 µmol/kg.

And the pLD50 (Mus musculus [5])?
Its pLD50 is 3.62.

And the AD (Oryctolagus cuniculus [6])?
Its AD is 27.9 mM.

What about the pKa [10] of the same molecule?
The pKa was 8.19.

What about the logD [11] of the same molecule?
The logD was 1.88.

What about the pAD (Oryctolagus cuniculus [7]) of the same molecule?
The pAD was 1.45.

With `CCCN(CCC)CC(=O)NC1c2ccccc2-c2ccccc21.Cl` as the molecule, how does the logP [1] read?
Its logP is 4.44.

What about the logP [2] of the same molecule?
Its logP is 4.61.

And the Activity (Mus musculus [3])?
The Activity was “inactive”.

What about the AD (Oryctolagus cuniculus [6]) of the same molecule?
The AD was 20.9 mM.

And the pKa [10]?
Its pKa is 7.28.

What about the logD [11] of the same molecule?
Its logD is 4.37.

And the pAD (Oryctolagus cuniculus [7])?
Its pAD is 1.68.

For `CCN(CC)CC(=O)NC(c1ccccc1)c1ccccc1.Cl`, which logP [1] is on record?
The logP was 3.2.

And the logP [2]?
The logP was 3.74.

What about the Activity (Mus musculus [3]) of the same molecule?
The Activity was “inactive”.

And the Increase (Mus musculus [12])?
The Increase was 27.8%.

And the LD50 [4]?
The LD50 was 212 µmol/kg.

What about the pLD50 (Mus musculus [5]) of the same molecule?
Its pLD50 is 3.67.

What about the AD (Oryctolagus cuniculus [6]) of the same molecule?
The AD was 15 mM.

What about the pAD (Oryctolagus cuniculus [7]) of the same molecule?
The pAD was 1.82.

Which logP [1] does the source give for `Cl.O=C(CN1CCOCC1)NCc1ccccc1` here?
The logP was -1.132.

What about the logP [2] of the same molecule?
The logP was 0.672.

And the Activity (Mus musculus [3])?
The Activity was “inactive”.

What about the LD50 [4] of the same molecule?
The LD50 was 1720 µmol/kg.

And the pLD50 (Mus musculus [5])?
The pLD50 was 2.77.

What about the AD (Oryctolagus cuniculus [6]) of the same molecule?
Its AD is 185 mM.

What about the pKa [10] of the same molecule?
The pKa was 4.98.

What about the logD [11] of the same molecule?
Its logD is 0.67.

What about the pAD (Oryctolagus cuniculus [7]) of the same molecule?
The pAD was 0.73.

Which results are given for `CCCN(CCC)CC(=O)NCc1ccccc1.Cl`?
logP [1]: 2.386; logP [2]: 3.11; Activity (Mus musculus [3]): inactive; LD50 [4]: 254 µmol/kg; pLD50 (Mus musculus [5]): 3.59; AD (Oryctolagus cuniculus [6]): 17.5 mM; pAD (Oryctolagus cuniculus [7]): 1.75

Which results are given for `Cl.O=C(CN1CCCCC1)NCc1ccccc1`?
logP [1]: 1.198; logP [2]: 2.27; Activity (Mus musculus [3]): inactive; LD50 [4]: 245 µmol/kg; pLD50 (Mus musculus [5]): 3.61; AD (Oryctolagus cuniculus [6]): 186 mM; pKa [10]: 7.71; logD [11]: 1.78; pAD (Oryctolagus cuniculus [7]): 0.73

What does the source list for `CCCCCN(CCCCC)CC(=O)NCc1ccccc1.Cl`?
logP [1]: 5.259; logP [2]: 5.19; Activity (Mus musculus [3]): inactive; AD (Oryctolagus cuniculus [6]): 29.3 mM; pAD (Oryctolagus cuniculus [7]): 1.53

What does the source list for `CCN(CC)CC(=O)NCc1ccccc1.Cl`?
logP [1]: 1.02; logP [2]: 2.14; Activity (Mus musculus [3]): inactive; Increase (Mus musculus [12]): 25%; LD50 [4]: 376 µmol/kg; pLD50 (Mus musculus [5]): 3.42; AD (Oryctolagus cuniculus [6]): 117 mM; pKa [10]: 8.07; logD [11]: 1.39; pAD (Oryctolagus cuniculus [7]): 0.93

Which logP [1] does the source give for `O=C(CN1CCCC1)NCc1ccccc1` here?
Its logP is 0.156.

What about the logP [2] of the same molecule?
Its logP is 1.69.

And the Activity (Mus musculus [3])?
The Activity was “inactive”.

And the LD50 [4]?
The LD50 was 361 µmol/kg.

And the pLD50 (Mus musculus [5])?
The pLD50 was 3.44.

And the AD (Oryctolagus cuniculus [6])?
Its AD is 196 mM.

What about the pKa [10] of the same molecule?
Its pKa is 8.27.

And the logD [11]?
Its logD is 0.769.

What about the pAD (Oryctolagus cuniculus [7]) of the same molecule?
The pAD was 0.71.

For `CCCCN(CCCC)CC(=O)NCc1ccccc1.Cl`, which logP [1] is on record?
Its logP is 3.791.

What about the logP [2] of the same molecule?
Its logP is 4.16.

What about the Activity (Mus musculus [3]) of the same molecule?
Its Activity is “inactive”.

What about the Increase (Mus musculus [8]) of the same molecule?
Its Increase is 33.2%.

And the LD50 [4]?
Its LD50 is 116 µmol/kg.

And the pLD50 (Mus musculus [5])?
The pLD50 was 3.93.

And the AD (Oryctolagus cuniculus [6])?
Its AD is 16 mM.

What about the pAD (Oryctolagus cuniculus [7]) of the same molecule?
The pAD was 1.8.

For `CCN(CC)CC(=O)NC1CC(c2ccccc2)c2ccccc21.Cl` (stereo not given), which logP [1] is on record?
The logP was 4.153.

What about the logP [2] of the same molecule?
The logP was 4.41.

And the Activity (Mus musculus [3])?
The Activity was “inactive”.

And the LD50 [4]?
Its LD50 is 164 µmol/kg.

What about the pLD50 (Mus musculus [5]) of the same molecule?
The pLD50 was 3.78.

And the AD (Oryctolagus cuniculus [6])?
The AD was 55.8 mM.

What about the pAD (Oryctolagus cuniculus [7]) of the same molecule?
Its pAD is 1.55.

Which results are given for `CCN(CC)CCOC(=O)c1ccc(N)cc1.Cl` [PROCAINE HYDROCHLORIDE]?
Activity (Mus musculus [3]): inactive; LD50 [4]: 169 µmol/kg; AD (Oryctolagus cuniculus [6]): 36.7 mM
